Data set [1] can be described thus: Safety assay on normal cells, MTT assay. As to conditions: human, WI-38 cells (normal lung fibroblast cell line). In kind it is cell-based. In short, it runs like this: (§1)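 MTT viability assay, run on normal WI-38 and WISH cells in parallel with MDA-MB-231 and MCF-7 breast cancer lines to judge selectivity. A series of test compounds and a reference drug were tested.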

Data set [2] can be described thus: Safety assay on normal cells, MTT assay. Type of data set: cell-based. As to conditions: human, WISH cells (normal amnion cell line). In outline: as §1
For the next data set, the system named is MCF-7. As to conditions: read-out: IC50 against MCF-7; cited from earlier work.
The next data set concerns HCT-116. The note with it: cited from earlier work.
For data set [3], the system named is MDA-MB-231 cells. Type of data set: cell-based, human. As to conditions: cancer cells over normal cells.
The test system of another data set is MCF-7 cells. Type of data set: cell-based, human. The note with it: cancer cells over normal cells.
The target of a further data set is VEGFR-2 (Homo sapiens, UniProt P35968). Put plainly: biochemical.
For data set [4], the system named is MDA-MB-231 cells. The data set can be described thus: Cell cycle analysis, flow cytometry. In kind it is cell-based, human. As to conditions: MDA-MB-231, 4.64 µM 7a, 48 h.
In data set [5] the test system is MDA-MB-231 cells. Put plainly: Apoptosis analysis, Annexin V-FITC/PI flow cytometry. In kind it is cell-based, human. In short, it runs like this:
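Annexin V-FITC/PI flow cytometry on MDA-MB-231 cells exposed to test compound. Percentages of viable, early apoptotic, late apoptotic and necrotic cells are compared against an untreated control group of the same cells.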

The next data set relates to caspase-3. The data set can be described thus: ELISA for caspase-3 in MDA-MB-231 cells. In kind it is cell-based, human.
In the next data set the test system is Bcl-2. Put plainly: ELISA for Bcl-2 in MDA-MB-231 cells. In kind it is cell-based, human.
The subject of another data set is Bax. The data set can be described thus: ELISA for Bax in MDA-MB-231 cells. In kind it is cell-based, human. As to conditions: MDA-MB-231, 4.64 µM 7a, 72 h.
The mark [6] stands for this setting: MDA-MB-231, 4.64 µM 7a, 72 h, ELISA.

Structures are written as SMILES. Where two headings read alike, the source gives them in different places.

Chain of VEGFR-2 (P35968 20-1356): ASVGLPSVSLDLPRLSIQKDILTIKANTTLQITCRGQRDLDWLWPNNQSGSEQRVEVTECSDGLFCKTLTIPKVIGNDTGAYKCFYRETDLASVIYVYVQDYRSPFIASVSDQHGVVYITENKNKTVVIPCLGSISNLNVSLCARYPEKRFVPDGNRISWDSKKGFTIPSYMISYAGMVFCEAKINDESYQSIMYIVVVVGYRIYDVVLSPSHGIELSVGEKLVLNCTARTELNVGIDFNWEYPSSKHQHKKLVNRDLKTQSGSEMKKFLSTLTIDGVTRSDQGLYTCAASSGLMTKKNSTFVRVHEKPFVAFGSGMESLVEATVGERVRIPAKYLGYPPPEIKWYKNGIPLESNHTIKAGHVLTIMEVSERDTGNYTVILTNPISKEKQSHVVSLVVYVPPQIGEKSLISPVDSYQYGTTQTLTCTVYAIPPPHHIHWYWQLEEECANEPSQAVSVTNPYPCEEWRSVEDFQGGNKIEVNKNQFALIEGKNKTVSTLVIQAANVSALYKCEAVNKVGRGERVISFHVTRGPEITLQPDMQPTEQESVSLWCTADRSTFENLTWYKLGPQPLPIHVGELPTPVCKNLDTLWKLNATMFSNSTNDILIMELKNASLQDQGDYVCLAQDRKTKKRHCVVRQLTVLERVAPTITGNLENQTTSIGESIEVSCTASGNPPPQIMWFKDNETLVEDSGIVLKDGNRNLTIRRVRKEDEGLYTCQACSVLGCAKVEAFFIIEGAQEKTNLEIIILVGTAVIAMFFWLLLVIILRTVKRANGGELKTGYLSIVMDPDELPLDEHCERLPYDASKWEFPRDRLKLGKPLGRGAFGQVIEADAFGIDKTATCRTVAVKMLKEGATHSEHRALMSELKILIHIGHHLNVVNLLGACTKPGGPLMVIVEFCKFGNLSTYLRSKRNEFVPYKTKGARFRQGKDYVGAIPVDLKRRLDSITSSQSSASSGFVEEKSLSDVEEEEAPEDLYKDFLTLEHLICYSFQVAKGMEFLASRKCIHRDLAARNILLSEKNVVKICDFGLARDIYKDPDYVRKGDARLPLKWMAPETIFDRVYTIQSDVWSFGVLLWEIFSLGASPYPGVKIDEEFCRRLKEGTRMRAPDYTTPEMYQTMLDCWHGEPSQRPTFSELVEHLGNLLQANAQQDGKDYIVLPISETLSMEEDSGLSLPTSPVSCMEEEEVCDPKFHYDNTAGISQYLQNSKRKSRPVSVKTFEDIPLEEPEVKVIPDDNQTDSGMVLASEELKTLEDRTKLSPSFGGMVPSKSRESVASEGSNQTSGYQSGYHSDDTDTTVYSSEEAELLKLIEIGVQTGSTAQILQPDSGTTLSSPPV

As for `CNC(=O)c1cc(Oc2ccc(NC(=O)Nc3ccc(Cl)c(C(F)(F)F)c3)cc2)ccn1` [Sorafenib], the IC50 at 24 h was determined as 10.6 ± 0.8 µM in [1] and 13.4 ± 1.1 µM in [2]. Also, the IC50 was 6.72 µM in the data set on MCF-7, 9.3 µM in the data set with HCT-116 (read-out: IC50 against HCT-116) and 7.28 µM in the data set on HCT-116 (read-out: IC50 against HCT-116 cells).
As to `CC(=O)c1nn(-c2ccccc2Cl)/c(=N/N=C(\C)c2ccc(NC(=O)c3cccnc3)cc2)s1` [Compound 7a, N-(4-((E)-1-(((Z)-5-Acetyl-3-(2-chlorophenyl)-1,3,4-thiadiazol-2(3H)-ylidene)hydrazono)ethyl)phenyl)nicotinamide], the “Selectivity index (SI) for MDA-MB-231” value in the data set with MDA-MB-231 cells [3] stood at 15.86. The “Selectivity index (SI) for MCF-7” value in the data set on MCF-7 cells was 8.14. In addition, the IC50 at 24 h in data set [1] stood at 73.6 ± 3.8 µM. This compound also gave an IC50 at 24 h in [2] of 57.7 ± 3.3 µM. On VEGFR-2, this compound returned an IC50 of 0.095 ± 0.05 µM. In addition, in the data set on MDA-MB-231 cells [4], the “Cell cycle distribution, G0/G1” value was 33%; the “Cell cycle distribution, G2/M” value amounted to 8%; the “Cell cycle distribution, S” value is 59%. In addition, in the data set with MDA-MB-231 cells [5] (Homo sapiens, MDA-MB-231, 48 h, read-out: Viable cells), the viability at 4.64 µM was 50%. Besides, in the data set with MDA-MB-231 cells [5] (MDA-MB-231, 4.64 µM 7a, 48 h), the Early apoptosis was determined as 1.06%, the Late apoptosis is given as 44.01% and the Necrosis is recorded as 4.94%. The compound also registered a Caspase-3 conc. in the data set with caspase-3 (setting [6]) of 441.93. Further, the “Caspase-3 FLD” value with caspase-3 (fold vs control MDA-MB-231 (FLD = 1), upregulated) was determined as 8.2 fold. Further, the Bcl-2 conc. with Bcl-2 (setting [6]) is given as 1.53. Also, the “Bcl-2 FLD” value in the data set with Bcl-2 (fold vs control MDA-MB-231 (FLD = 1), downregulated) is 3.68 fold. This compound showed a Bax conc. in the data set on Bax of 394.72.
